Screening data: PubChem BioAssay, several laboratories
An excerpt weighted towards active compounds, which were near 4.6% of everything screened.
WT yeast gro inh – growth inhibition of WT strain, primary screen, mitochondrial fusion inhibitor project, WT and mutant strains, chemical genetic; inhibition, % at 10 µM; 190,000 tested, 2.1% active; mitochondrial fusion phenotypic screen; in the data active = inhibition above about 58%; tested in S. cerevisiae
RAM inhibit – inhibitors of the yeast RAM network, primary screen, dse1pr::URA3 reporter, 5-FOA selection; S. cerevisiae dse1pr::URA3 reporter, 5-FOA growth OD615, 2 d; analog-sensitive cbk1-as2 kinase mutant strain; inhibition, % at 50 µM; AID 868, 2007; 190,000 tested, 1.8% active;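 active = inhibition above a set limit, 3 SD over mean compound inhibition, cut at about 8.4% in these data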;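 note: 0% = DMSO-only wells with no growth and 100% = 10 µM 1-NA-PP1 full growth; inhibition rescues growth on 5-FOA so higher OD means more RAM inhibition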
Arbovirus inh – antivirals against arbovirus infection, primary screen, cell-based, full library, 10K replicate subset; arbovirus infection cell-based antiviral screen; inhibition, % at 10 µM; 200,000 tested, 0.37% active; AID 1251, 2008; in the data active = inhibition above about 30%
p47phox inh – p47phox/p22phox peptide binding inhibitors, primary screen, biochemical, uHTS, NADPH oxidase regulatory subunit. inhibition, % at 24.7 µM. 220,000 tested, 0.53% active. Neutrophil cytosol factor 1 (Homo sapiens), P14598. fluorescence polarization, 2 h;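 active = inhibition above about 30%, limit read from the data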;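 note: 0% = p47phox with labelled peptide and 100% = labelled peptide alone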
Target sequence (P14598 whole entry, looked up): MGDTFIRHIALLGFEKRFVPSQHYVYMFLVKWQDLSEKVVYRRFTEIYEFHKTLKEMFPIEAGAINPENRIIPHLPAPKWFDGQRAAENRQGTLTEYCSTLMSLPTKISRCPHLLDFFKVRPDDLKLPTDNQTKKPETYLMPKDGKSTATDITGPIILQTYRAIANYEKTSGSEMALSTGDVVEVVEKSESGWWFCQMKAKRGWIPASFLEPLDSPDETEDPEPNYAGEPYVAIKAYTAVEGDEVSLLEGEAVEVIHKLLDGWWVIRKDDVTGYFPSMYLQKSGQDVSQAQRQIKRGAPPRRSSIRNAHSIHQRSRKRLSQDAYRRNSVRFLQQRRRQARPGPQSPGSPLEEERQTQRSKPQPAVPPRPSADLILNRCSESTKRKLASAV
Biofilm kill mix – clotrimazole potentiators killing C. albicans biofilm, primary screen, 4-compound mixtures; inhibition, % at 7.6 µM; AID 1242, 2008; 120,000 tested, 0.02% active; C. albicans biofilm persisters + clotrimazole, fluorescence viability; primary screen in compound mixtures of four per well;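 note: compounds exposed to preformed 24 h biofilms for 48 h; 0% = untreated biofilm control and 100% = clotrimazole plus chlorhexidine kill blank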
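Incubation: 24 h biofilm formation, then 48 h compound exposure, 37 °C | Material: C. albicans biofilms | Buffer or medium: RPMI/MOPS medium, pH 7.0 | Measured by: 2-h Alamar Blue fluorescence, 535/590 nm excitation/emission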
Hck-Nef inh – inhibitors of Nef-activated human Hck kinase, primary screen, biochemical, Z-Lyte FRET, 384-well, Hck-YEEI; Tyrosine-protein kinase HCK (Homo sapiens), P08631; Recombinant Hck-YEEI plus Nef, Z-Lyte FRET kinase assay; inhibition, % at 20 µM; 220,000 tested, 0.68% active;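 active = Hck-Nef kinase inhibition above about 50%, limit read from the data; inactive = inhibition below that limit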;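 note: 0% = DMSO with Hck plus Nef and 100% = Hck alone without Nef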
Numbers without * were called inactive; · = no result given; + = active, no number.

SMILES	WT yeast gro inh	RAM inhibit	Arbovirus inh	p47phox inh	Biofilm kill mix	Hck-Nef inh
O=C(O)C1=C[C@@H](c2ccc3c(c2)OCO3)C[C@@H](OCc2ccc(CO)cc2)O1	-6	2	-3	-8	15	-2
CCOc1ccc2c(c1)C(c1cccs1)=NNC(c1cccnc1)=N2	0	-1	-1	44*	9	22
COc1ccc(NS(=O)(=O)c2cccc(C(=O)N/N=C/c3ccc4c(c3)OCCO4)c2)cc1	2	2	-10	31*	-7	-31
Cc1cc(Oc2ccc(C)c(Cl)c2)nc(SCC(=O)c2ccccc2)n1	30	9.1*	20	-3	1	2
Cc1ccc(Cl)cc1NC(=S)N1CCC(c2ccccc2)C1 (centres undefined)	59*	4	-16	0	2	21
Cc1ccc(C)c(NC(=O)c2cc(-c3ccccc3)nn2-c2ccccc2)c1	74*	7	-1	-13	16	3
COc1cccc(C2CC(c3ccccc3)=NN2S(=O)(=O)c2ccc(C)cc2)c1OC (centres undefined)	57	11*	-7	-224	7	-14
COCCN(C(=S)Nc1ccc(C)c(C)c1)C(C)c1ccco1 (centres undefined)	60*	2	2	-8	9	19
Cc1ccc(C2CCN(C(=S)NC3CCCCC3)C2)cc1 (centres undefined)	66*	2	10	-6	16	10
O=C(Cc1cccs1)NCCSc1c(-c2ccc(Cl)cc2)[nH]c2ccccc12	42	8.9*	-21	-1	-3	-9
O=C(Cn1cc2c(n1)CCCCC2)NCc1ccccc1	2	0	4	-9	·	2
COc1cc(/C=c2\s/c(=C\C(=O)C(C)(C)C)[nH]c2=O)cc(OC)c1OC	28	8.8*	-29	-26	3	22
CC(=O)c1cc(CC(=O)N2CCc3c([nH]c4ccccc34)C2c2ccccn2)cs1 (centres undefined)	-12	0	12	0	16	21
CCN(CC(=O)Nc1ccc(NC(C)=O)cc1)C(=O)c1n[nH]c(=O)c2ccccc12	4	0	7	-2	-9	23
Cc1cc(-n2c(=O)c(C#N)cc3c(=O)n4ccccc4nc32)no1	6	0	5	-23	·	+
CCC(CC)C(=O)c1c[nH]c(C(=O)NCc2ccncc2)c1	7	2	-2	6	12	25
Cc1cccc(-n2c(=O)c3c4c(sc3n3c(=S)[nH]nc23)CCC4)c1	7	2	34*	3	9	15
O=C(NCCN1CCOCC1)c1ccc(NC(=O)C2COc3ccccc3O2)cc1 (centres undefined)	0	0	7	-9	14	-3
c1ccc(C2=NNC(=NCc3ccc4c(c3)OCO4)SC2)cc1	-10	9.0*	-6	-6	18	1
C/C(=N\O)C(=O)NCCN1CCCCC1	0	2	2	-2	·	-16
C[N+]1(C2CCC3CCCC2C3O)CCCCC1 (centres undefined)	3	0	11	-5	-9	16
CCn1c(SCC(=O)NC2CCCCC2)nnc1-c1cc2cccc(OC)c2o1	3	1	-1	-8	·	1
Cc1ccc(C(=O)c2c(NC(=O)c3ccccc3C)sc(C)c2C)cc1	-13	10*	3	-19	·	-1
COc1ccc(Sc2nc(-c3ccccc3)ncc2C(=O)O)cc1	-12	3	7	-10	7	23
Cc1ccc(C(C)C)c(OCCN)c1	4	3	11	-7	·	3
SMILES	WT yeast gro inh	RAM inhibit	Arbovirus inh	p47phox inh	Biofilm kill mix	Hck-Nef inh
CCc1cccc(CC)c1NC(=S)NC(C)c1ccccc1 (centres undefined)	60*	0	-32	-8	4	7
Cc1ccccc1C(=O)c1c[nH]c(C(=O)NCc2cccs2)c1	13	1	-7	-2	·	1
O=C(Nc1c(-c2ccccc2)nc2ccccn12)c1ccco1	15	1	25	-19	·	2
Cc1ccc(Cl)c(OC(=O)c2nn(C(C)C)c(=O)c3ccccc23)c1	7	10*	-1	3	20	-1
O=C(NC(c1ccccc1)c1ccccc1)c1ccc(Br)o1	4	8	-8	3	·	1
CCc1ccc(CC2S/C(=C(\C#N)C(C)=O)NC2=O)cc1 (centres undefined)	12	3	33*	-7	·	-1
CCCn1c(SCC(=O)N2CCCC(C)C2)nnc1-c1ccccn1 (centres undefined)	-13	0	3	-2	0	22
CCC(=O)Oc1ccc2c(C)cc(=O)oc2c1C(=O)c1ccccc1	-14	1	-1	-17	11	2
O=C(c1cc(C2CC2)nc2ccc(Br)cc12)N1N=C(C(F)F)CC1(O)C(F)F (centres undefined)	74*	2	-35	3	18	-6
CC(=O)c1sc(N/N=C2\CC3CC2C(C)C3(C)C)nc1C (centres undefined)	29	3	-3	·	10	5
CC(C)N(Cc1cnn(C)c1)Cc1nc(Cc2ccccc2Cl)no1	-5	0	5	2	29	22
COc1ccc(CNC(=O)CN(C(=O)CCC(=O)Nc2ccccn2)c2cccc(C)c2)cc1	-7	10*	6	-9	7	25
CC1=NN(c2ccc([N+](=O)[O-])cc2)C(=O)/C1=C\N(C)C	65*	4	0	-3	7	1
C=CCOc1c(Br)cc(CNc2ccc(NC(=O)C(C)C)c(OC)c2)cc1OC	-17	7	-5	-10	·	-1
Cc1ccccc1NC(=O)Cn1c(=O)sc2ccccc21	2	2	-5	4	21	17
O=[N+]([O-])c1ccc(COc2ccc(-c3[nH]ncc3-c3ccc(Cl)cc3)c(O)c2)cc1	94*	1	-39	-21	-4	2
Cc1nn(-c2ccccc2)c(Cl)c1C(=O)Nc1nnc(C2CCCCC2)s1	6	2	-3	-11	·	0
O=C(CSC1=NCCS1)Nc1cccc(F)c1	-3	-1	-3	2	10	25
